Compound activity: PubChem BioAssay, Johns Hopkins Ion Channel Center
KCNK3 inh: human KCNK3 channel inhibition, primary screen; O14649; 340,000 tested, 0.84% active; CHO-KCNK3 thallium flux, FluxOR fluorescence; stronger effect = lower value; AID 602410; B-score at 10 µM;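 active = B-score under library mean minus 4 SD, starting fluorescence ratio at most library mean plus 5 SD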;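 note: more negative B-score means stronger inhibition of thallium flux through KCNK3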
KCNQ1 inh: inhibitors of human KCNQ1 potassium channel | P51787 | CHO-K1 KCNQ1, FluxOR thallium flux fluorescence; stronger effect = higher value | B-score at 10 µM | 310,000 tested, 1.3% active | AID 2642;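 active = compounds whose thallium flux B-score, printed positive for inhibition, exceeds three library SD while starting fluorescence stays within three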;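 note: channel opened by potassium depolarization with thallium stimulus after 20 min compound exposure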
Target sequence (P51787 whole entry, looked up): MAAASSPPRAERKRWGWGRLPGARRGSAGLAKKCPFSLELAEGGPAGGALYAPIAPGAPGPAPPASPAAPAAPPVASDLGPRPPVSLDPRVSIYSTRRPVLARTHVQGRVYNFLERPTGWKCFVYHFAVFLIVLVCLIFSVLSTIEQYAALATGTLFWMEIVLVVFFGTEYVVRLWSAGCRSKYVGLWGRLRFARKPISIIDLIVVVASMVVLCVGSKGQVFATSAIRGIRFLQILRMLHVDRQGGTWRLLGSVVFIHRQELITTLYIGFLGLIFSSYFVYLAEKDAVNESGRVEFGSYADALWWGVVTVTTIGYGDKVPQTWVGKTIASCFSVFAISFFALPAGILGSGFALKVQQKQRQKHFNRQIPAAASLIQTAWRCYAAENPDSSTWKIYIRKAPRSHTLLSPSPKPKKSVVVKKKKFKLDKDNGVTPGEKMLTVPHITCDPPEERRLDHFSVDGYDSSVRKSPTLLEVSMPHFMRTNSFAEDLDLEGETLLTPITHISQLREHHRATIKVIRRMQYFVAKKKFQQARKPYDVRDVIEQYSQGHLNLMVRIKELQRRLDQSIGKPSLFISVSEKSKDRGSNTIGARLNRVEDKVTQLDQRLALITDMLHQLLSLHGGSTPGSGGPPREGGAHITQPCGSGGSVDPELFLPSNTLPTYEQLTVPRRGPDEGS
KCNQ1 act: potentiates or activates the human KCNQ1 potassium channel. B-score at 10 µM. P51787. CHO-K1 KCNQ1, thallium flux FluxOR fluorescence; stronger effect = higher value. 310,000 tested, 0.35% active;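 active = fluorescence ratio B-score, a plate-corrected score, at least three library SD, with initial intensity B-score within 5 SD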
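Doses: Single concentration per compound, DMSO matched to controls | Test system: KCNQ1-transfected CHO-K1 cells | Timing: 90 min dye loading and 20 min compound exposure, both at room temperature | Measured by: Kinetic FluxOR thallium fluorescence, 10-s 1-Hz baseline, 110-s post-stimulus read | Medium: Assay buffer with matched DMSO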
hERG protect: hERG (human) protection from proarrhythmic block; 310,000 tested, 0.51% active; AID 1511; Q12809; activation (rescue from dofetilide block), less the hit threshold, % at 10 µM; CHO-hERG, FluxOR thallium flux, dofetilide IC70 present;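 active = activation above the mean of controls blocked by dofetilide plus 5 SD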;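 note: thallium influx through hERG after potassium depolarization seen as dye fluorescence rise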
KCNK9 inh: human KCNK9 channel inhibition; HEK293 KCNK9, FluxOR thallium flux fluorescence; stronger effect = lower value; AID 488922; 310,000 tested, 1.2% active; B-score at 10 µM;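 active = ratio B-score over 3 SD below the library mean, with starting fluorescence within 5 SD of its mean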;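 note: negative B-score means less thallium flux so channel inhibition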
Kir21 inh: Kir2.1 (mouse) channel inhibition; HEK293-Kir2.1, FluxOR thallium flux fluorescence; stronger effect = lower value; B-score at 10 µM; 310,000 tested, 0.85% active; AID 1672;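 active = fluorescence ratio B-score at or below minus 3 SD of library scores, with starting-brightness B-score within 2 SD, cut at about -4.2 in these data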;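 note: channel flux triggered by added potassium and thallium sulfate stimulus; B-score of peak minus minimum fluorescence over baseline after thallium stimulus; more negative B-score means stronger Kir2.1 block with less thallium influx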
An asterisk follows results filed as active; i = inactive; · = no result given. Only some compounds are listed: those with a hit (about 3.7% of all), similar ones and a draw of the others.

SMILES	KCNK3 inh	KCNQ1 inh	KCNQ1 act	hERG protect	KCNK9 inh	Kir21 inh
CC1CCN(CCCNC(=O)c2ccc(Cn3c(=S)[nH]c4ccc(Br)cc4c3=O)cc2)CC1	·	8*	i	-15	i	-1.6
CC(=S)c1c(C)cc2cc(C)ccn12	i	i	i	-6	i	0.42
COc1ccc(-c2cc(C(=O)NC(C)c3ccccn3)c3ccccc3n2)cc1OC (stereo unspecified)	i	·	·	·	·	·
COc1ccc(S(=O)(=O)N2CCN(C(=O)c3ccc([N+](=O)[O-])o3)CC2)cc1	i	i	i	-5	i	-2.1
COc1ccccc1OCc1ccc(C(=O)n2nc(C)c(Cl)c2C)o1	i	i	i	-9	-7.9*	-1
O=[N+]([O-])c1ccc(O)c(/C=N\N=C2c3ccccc3-c3ccccc32)c1	i	7*	i	-17	i	0.19
O=C(COc1ccccc1F)Nc1cc(S(=O)(=O)Nc2cccc(Cl)c2)ccc1O	i	·	·	·	·	·
Cc1ccc2nsnc2c1S(=O)(=O)Nc1cccc2nsnc12	i	i	11*	5.2*	i	2.1
CC1(c2ccccc2)CC(c2ccccc2)=Nc2nonc2N1 (stereo unspecified)	i	i	i	-10	i	-4.4*
Cc1cccc[n+]1CCCCCCCCCC[n+]1ccccc1C	i	i	i	-10	i	0.12
CCCCCCCNC(=O)c1ccc(N2CCC3(CC2)OCCO3)c([N+](=O)[O-])c1	i	i	i	-1	-6.8*	0.67
CSc1ccc(C(=O)Nc2cc(S(=O)(=O)N3CCOCC3)ccc2N2CCOCC2)cc1[N+](=O)[O-]	i	·	·	·	·	·
COc1cccc2sc(Nc3nnc(-c4cccs4)o3)nc12	i	i	19*	34*	i	1.9
O=C1NC(=S)S/C1=C\c1ccc2ccccc2c1	i	i	49*	36*	i	0.8
CC(C)CCC(CCNCc1ccccn1)c1ccc2c(c1)OCO2 (stereo unspecified)	i	i	i	-16	i	-7.2*
COc1ccc(-c2cc(C(=O)NCC(c3ccco3)N(C)C)c3ccccc3n2)cc1OC (stereo unspecified)	i	i	i	-14	i	0.05
CC1(C)CC(=O)N(c2cccc(C(F)(F)F)c2)C(=O)C1	i	i	i	-6	i	0.38
COc1ccccc1N(C)S(=O)(=O)c1ccc(C(=O)N(C)Cc2ccc(Cl)s2)cc1	i	·	·	·	·	·
CN1CCN(CC(O)(c2ccc(Cl)cc2)c2ccc(Cl)cc2)CC1	i	i	i	-17	i	-8.8*
CCc1ccc(OCC(=O)NC(=S)Nc2ccc(C(C)=O)cc2)c(Br)c1	i	i	i	4.9*	i	2
Cc1ccc(C(=O)CC(=O)COc2ccc(Cl)cc2)cc1	i	i	17*	-11	i	0.12
CNC(=O)c1c(NC(=O)c2ccc(S(=O)(=O)N(C)c3ccccc3)cc2)sc2c1CCN(C(C)C)C2	·	i	i	-18	-8.1*	-4.5
Nc1nc(Nc2ccc(Cl)cc2)nc2ccccc12	i	i	i	-26	i	-14*
O=C(NC(Cc1c[nH]c2ccccc12)C(=O)N/N=C/c1cccc2ccccc12)c1cccs1 (stereo unspecified)	i	6*	i	-17	i	-0.07
Cc1ccc(C2(CCNCc3ccc(N(C)C)cc3)CCOC(C(C)C)C2)cc1 (stereo unspecified)	i	i	i	-18	i	-4.7*
SMILES	KCNK3 inh	KCNQ1 inh	KCNQ1 act	hERG protect	KCNK9 inh	Kir21 inh
CCOC(=O)/C(C#N)=C/C=C1\C=Cc2ccccc2N1CC	i	i	i	-6	i	0.44
CCCCC(=O)Nc1nc(C)c(-c2csc(Nc3cc(OC)ccc3OC)n2)s1	i	i	i	-21	-7.8*	-1.4
Nc1nc2c(s1)COc1ccccc1-2	i	i	i	-5	i	-0.19
COc1cccc(C(=O)Nc2ccc(-n3nncc3C(C)(C)C)cc2)c1	i	i	i	-9	i	-0.02
Oc1c(Br)cc(Br)cc1C=Nc1ccc2[nH]ncc2c1	i	i	10*	5.4*	-7.7*	-3.5
C=C/C(C)=C/CC1C(=C)CCC2C(C)(C(=O)O)CCCC12C (stereo unspecified)	i	i	i	-9	i	2.4
CN(Cc1ccccc1)C(=O)c1ccc(NC(=O)Cc2ccc(NC(=O)C3CCCN(C(=O)C4CC4)C3)cc2)cc1 (stereo unspecified)	i	·	·	·	·	·
O=C(N/N=C/c1ccc(-c2ccccc2)o1)c1ccccc1O	i	i	8*	0	i	0.93
Cc1ccccc1C1C(C#N)=C2N=C(N)c3c(sc4c3CCCCC4)N2C2=C1C(=O)CCC2 (stereo unspecified)	i	i	i	-16	-6.8*	-0.75
Cc1ccc(NCCC(=O)c2cccc([N+](=O)[O-])c2)cc1	i	9*	i	-11	i	0.7
Oc1ccccc1-c1nc(NC2CCCC2)c2ccccc2n1	i	i	i	-8	i	1.2
Cc1cccc(NC(=S)NNC(=O)c2csc3c2CCC(C)C3)c1 (stereo unspecified)	i	i	20*	-1	i	-1.3
CC(C)c1ccc(OCC(=O)NNC(=S)NC(=O)c2ccco2)c(Br)c1	i	i	47*	-13	i	0.25
COc1ccc(CN2CCC3CC2c2cc(-c4cccc(C)c4)ccc23)cc1 (stereo unspecified)	i	·	·	·	·	·
c1ccc(C[C@H]2CN=C(Nc3ccccc3)N2CCCC2CCCC2)cc1	i	i	i	-20	i	-5.6*
Cc1cccc(NC(=S)NC(=O)c2ccco2)n1	i	i	i	-6	i	0.4
O=C(Nc1ncc(Br)s1)C(Cc1ccccc1)n1cccc1 (stereo unspecified)	i	i	31*	11*	i	-1.5
N/C(CSc1nc(-c2ccccc2)c(-c2ccccc2)o1)=N\O	i	8*	i	-12	-7.2*	0.03
COC(=O)CCC1(C(N)=O)CCC(=O)c2ccccc21 (stereo unspecified)	i	·	·	·	·	·
CN(CC(=O)Nc1ccc(Cl)c(C(F)(F)F)c1)C(=O)c1cccc2cccnc12	i	·	·	·	·	·
